This is an account of results in ChEMBL document CHEMBL1938394, “Time-dependent slowly-reversible inhibition of monoamine oxidase A by N-substituted 1,2,3,6-tetrahydropyridines” (Bioorg Med Chem, 2011).

Structures are written as SMILES.

What is called IC50 is the concentration needed to halve the response being measured. In general, Ki refers to a measure of affinity in units of concentration, obtained from inhibition or displacement.

For data set [1], the system named is Mus musculus. Briefly: Neurotoxicity in C57BL/6J mouse assessed as increase of striatal GFAP level at 12.5 mg/kg, sc after 72 hrs by ELISA. It is filed as toxicity, organism-based. Details: dose 12.5 mg/kg, route subcutaneous; call rule not given here. To be noted: in vivo. Summed up: (§1)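 Female C57BL/6J mice aged 3–4 months, single sc dose, 0.9% saline vehicle, killed 72 h post-dose. Striatum homogenised in hot 1% SDS. GFAP or TH measured by detergent-based sandwich ELISA.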
Background: In an ELISA, binding on a coated surface is turned into a signal by an enzyme label.

Data set [2] addresses T1, Amine oxidase [flavin-containing] A (Homo sapiens, UniProt P21397).
T1 sequence (P21397 whole entry): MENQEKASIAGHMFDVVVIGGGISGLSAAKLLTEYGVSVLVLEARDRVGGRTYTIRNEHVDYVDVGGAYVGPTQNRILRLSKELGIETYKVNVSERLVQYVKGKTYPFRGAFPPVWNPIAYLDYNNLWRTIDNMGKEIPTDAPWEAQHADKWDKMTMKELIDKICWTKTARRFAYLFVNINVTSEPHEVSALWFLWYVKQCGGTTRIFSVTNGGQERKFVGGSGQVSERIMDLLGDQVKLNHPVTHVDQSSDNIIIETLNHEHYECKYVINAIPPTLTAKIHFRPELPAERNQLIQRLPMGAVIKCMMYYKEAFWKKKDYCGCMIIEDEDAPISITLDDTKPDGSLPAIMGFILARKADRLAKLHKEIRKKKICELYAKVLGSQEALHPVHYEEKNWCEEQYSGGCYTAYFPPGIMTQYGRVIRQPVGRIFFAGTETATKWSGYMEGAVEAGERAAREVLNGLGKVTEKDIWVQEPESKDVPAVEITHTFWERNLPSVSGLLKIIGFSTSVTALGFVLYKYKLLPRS
Briefly: Inhibition of human recombinant MAOA expressed in insect cells assessed as oxidation of kynuramine substrate at 50 uM measured after additional substrate added after 90 mins incubation. To be noted: 1.5 h. Summed up: (§2)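 Recombinant human MAO-A incubated with kynuramine, with or without inhibitor. Product formation followed over time. A second equivalent of substrate (150 µM kynuramine) added at 90 min and fresh enzyme added at 120 min.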

Data set [3] has as its target T1, Amine oxidase [flavin-containing] A. Briefly: Inhibition of human recombinant MAOA expressed in insect cells assessed as oxidation of kynuramine substrate at 50 uM measured after additional enzyme added after 120 mins incubation. To be noted: 2 h. Summed up: as §2
Data set [4] relates to Mus musculus. In words: Neurotoxicity in C57BL/6J mouse assessed as reduction of striatal tyrosine hydroxylase level at 12.5 mg/kg, sc after 72 hrs by ELISA. Format: toxicity, organism-based. Also noted: dose 12.5 mg/kg, route subcutaneous. To be noted: in vivo. Summed up:
as §1

Data set [5] has as its target T1, Amine oxidase [flavin-containing] A. In words: Inhibition of human recombinant MAOA expressed in insect cells using kynuramine substrate after 60 mins.
For data set [6] the target is unchanged. In words: Competitive inhibition of human recombinant MAO-A assessed as dissociation constant for enzyme-inhibitor-substrate complex by Lineweaver-Burk plot analysis. Summed up: (§3)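 Human recombinant MAO-A (0.005 mg/mL) in 0.1 M sodium phosphate pH 7.4 made isotonic with NaCl, 37 °C, 30 min. Initial oxidation rates at four kynuramine levels (50–150 µM) without or with four inhibitor concentrations (range per compound, 5–1000 µM). Ki from Lineweaver–Burk plots and replots by linear regression; triplicate.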

Data set [7] has the same target. In words: Inhibition of human recombinant MAOA expressed in insect cells assessed as oxidation of kynuramine substrate at 2 mM measured after additional substrate added after 90 mins incubation. To be noted: 1.5 h. Summed up: as §2
The target is the same in data set [8]. In words: Inhibition of human recombinant MAOA expressed in insect cells assessed as oxidation of kynuramine substrate at 2 mM measured after additional enzyme added after 120 mins incubation. To be noted: 2 h, 2000 µM. Summed up: as §2
The target is the same in data set [9]. In words: Competitive inhibition of human recombinant MAO-A assessed as dissociation constant for enzyme-inhibitor complex by Lineweaver-Burk plot analysis. Summed up: as §3
Data set [10] concerns the target T2, Amine oxidase [flavin-containing] B (Homo sapiens, UniProt P27338).
T2 sequence (P27338 whole entry): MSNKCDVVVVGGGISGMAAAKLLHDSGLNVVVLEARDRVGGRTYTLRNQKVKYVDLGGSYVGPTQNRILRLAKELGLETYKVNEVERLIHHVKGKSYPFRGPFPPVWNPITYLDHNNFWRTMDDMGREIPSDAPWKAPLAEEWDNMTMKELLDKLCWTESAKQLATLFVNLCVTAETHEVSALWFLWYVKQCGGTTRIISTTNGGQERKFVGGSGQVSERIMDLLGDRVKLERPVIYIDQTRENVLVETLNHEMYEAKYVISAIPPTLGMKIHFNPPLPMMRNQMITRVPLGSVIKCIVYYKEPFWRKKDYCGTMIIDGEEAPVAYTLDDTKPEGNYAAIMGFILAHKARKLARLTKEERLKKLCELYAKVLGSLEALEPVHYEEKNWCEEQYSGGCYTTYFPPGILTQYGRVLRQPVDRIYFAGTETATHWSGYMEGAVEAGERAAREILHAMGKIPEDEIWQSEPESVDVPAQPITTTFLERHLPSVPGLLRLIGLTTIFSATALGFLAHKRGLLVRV
In words: Inhibition of human recombinant MAOB expressed in insect cells using benzylamine hydrochloride as substrate after 30 mins. Summed up: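 Human recombinant MAO-B (0.01 mg/mL) in 0.1 M isotonic phosphate buffer pH 7.4, inhibitor 0–7000 µM, benzylamine 1000 µM final, 30 min at 37 °C. Stopped with perchloric acid; benzaldehyde measured by reverse-phase HPLC with UV 254 nm. IC50 from sigmoidal log dose–response fit; triplicate, mean ± SD.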

For the next data set, the species on record is Homo sapiens. In words: Selectivity index, ratio of IC50 for human recombinant MAOB to IC50 for human recombinant MAOA. Summed up:
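MAO-A (0.005 mg/mL; 150 μM kynuramine, 60 min, 37 °C, […]) and MAO-B (0.01 mg/mL; 1000 μM benzylamine, 30 min, 37 °C, perchloric acid stop, benzaldehyde by HPLC-UV at 254 nm) in isotonic 0.1 M phosphate pH 7.4. Inhibitor 0–7000 μM. IC50s from sigmoidal log curves in triplicate. SI = MAO-B IC50 / MAO-A IC50.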

`CN1CC=C(c2ccccc2)CC1`: the Activity result in the data set with Mus musculus [1] and in the data set on Mus musculus [4] was “Toxic” in each case. Besides, the “inhibition (INH)” value in data set [2] and in [3] was “Active” throughout.
`c1ccc(CCN2CCCCC2)cc1` [1-PHENETHYLPIPERIDINE]: the IC50 in data set [5] was 757 µM; in data set [10], 762 µM. Also, the inhibition constant Ki in data set [6] is 3680 µM; in [9], 121 µM. The “inhibition (INH)” value in data set [7] and in data set [8] was “Active” in each case. Further, the Ratio IC50 in the data set filed under Homo sapiens stood at 1.
